{"source": "paper PMC7729281", "about": "(Biochemistry, 2020)", "key": {"h12-LOX [1]": {"target": "T1, h12-LOX (Homo sapiens, UniProt P18054)", "T1 sequence (P18054 1-663)": "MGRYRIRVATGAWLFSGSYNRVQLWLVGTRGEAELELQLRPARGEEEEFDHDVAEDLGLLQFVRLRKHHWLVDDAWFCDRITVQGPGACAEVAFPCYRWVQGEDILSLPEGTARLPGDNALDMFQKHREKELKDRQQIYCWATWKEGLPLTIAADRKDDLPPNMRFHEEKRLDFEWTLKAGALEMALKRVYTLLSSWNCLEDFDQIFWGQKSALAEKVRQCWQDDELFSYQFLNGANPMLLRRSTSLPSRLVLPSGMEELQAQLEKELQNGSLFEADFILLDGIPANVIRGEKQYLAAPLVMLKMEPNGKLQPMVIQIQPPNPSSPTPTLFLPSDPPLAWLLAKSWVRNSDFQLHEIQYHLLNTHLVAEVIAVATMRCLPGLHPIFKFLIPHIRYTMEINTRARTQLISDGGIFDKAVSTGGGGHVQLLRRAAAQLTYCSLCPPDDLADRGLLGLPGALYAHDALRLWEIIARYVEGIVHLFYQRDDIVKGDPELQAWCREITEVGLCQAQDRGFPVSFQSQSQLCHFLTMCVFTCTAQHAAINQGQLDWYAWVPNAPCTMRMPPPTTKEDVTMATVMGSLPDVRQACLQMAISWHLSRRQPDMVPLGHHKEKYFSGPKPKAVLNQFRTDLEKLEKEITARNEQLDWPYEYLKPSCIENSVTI", "assay": "Allosteric modulation of 14S-HpDHA epoxidation by h12-LOX", "format": "biochemical", "settings": "14S-HpDHA titrated 1 to 50 μM, 76% at start", "procedure,_shortened": "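Recombinant human h15-LOX-1 (0.125 μM, 25 mM HEPES pH 7.5, 20 min) or h12-LOX (0.3 μM, pH 8.0, 1 h) reacted at room temperature with 1 μM 14S-HpDHA while oxylipin modulator was titrated (1–100 μM), or with 14S-HpDHA varied alone (1–50 μM). Products were reduced and analysed by LC-MS. Dehydration (epoxide) versus oxygenation product percentages were calculated, N = 3.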"}, "h15-LOX-2": {"target": "T2, h15-LOX-2 (Homo sapiens, UniProt O15296)", "T2 sequence (O15296 1-676)": "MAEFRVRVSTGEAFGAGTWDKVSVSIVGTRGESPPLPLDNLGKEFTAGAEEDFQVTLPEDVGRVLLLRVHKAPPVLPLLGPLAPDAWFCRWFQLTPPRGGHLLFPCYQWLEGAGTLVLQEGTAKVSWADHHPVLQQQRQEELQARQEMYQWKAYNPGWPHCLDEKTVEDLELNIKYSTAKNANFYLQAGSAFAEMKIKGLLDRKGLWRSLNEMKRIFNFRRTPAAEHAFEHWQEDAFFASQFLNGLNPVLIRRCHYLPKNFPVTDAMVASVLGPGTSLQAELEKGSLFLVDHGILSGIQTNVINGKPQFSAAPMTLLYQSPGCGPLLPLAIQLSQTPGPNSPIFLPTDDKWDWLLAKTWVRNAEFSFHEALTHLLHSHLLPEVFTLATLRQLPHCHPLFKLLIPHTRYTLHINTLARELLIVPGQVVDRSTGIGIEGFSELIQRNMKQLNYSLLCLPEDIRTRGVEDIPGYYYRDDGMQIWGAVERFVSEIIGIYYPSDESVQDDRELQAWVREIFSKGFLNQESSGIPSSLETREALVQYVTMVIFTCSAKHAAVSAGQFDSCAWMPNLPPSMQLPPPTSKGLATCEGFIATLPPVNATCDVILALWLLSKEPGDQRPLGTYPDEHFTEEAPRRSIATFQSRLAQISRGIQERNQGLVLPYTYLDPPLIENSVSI", "assay": "Steady-state kinetics of h15-LOX-2 with 14S-HpDHA", "format": "biochemical", "settings": "various 14S-HpDHA concentrations", "procedure,_shortened": "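Reactions were run in a quartz cuvette containing 2 mL of 25 mM HEPES, pH 7.5, at room temperature, with 14S-HpDHA at various concentrations. The 14S-HpDHA stock was quantified at 234 nm in methanol (ε 27 000 M−1 cm−1). Product formation was followed by absorbance at 270 nm (ε 37 000 M−1 cm−1), with triplicate reactions.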"}, "h12-LOX [2]": {"target": "T1, h12-LOX", "assay": "Steady-state kinetics of h12-LOX"}, "h15-LOX-1": {"target": "T3, h15-LOX-1 (Homo sapiens, UniProt P16050)", "T3 sequence (P16050 1-662)": "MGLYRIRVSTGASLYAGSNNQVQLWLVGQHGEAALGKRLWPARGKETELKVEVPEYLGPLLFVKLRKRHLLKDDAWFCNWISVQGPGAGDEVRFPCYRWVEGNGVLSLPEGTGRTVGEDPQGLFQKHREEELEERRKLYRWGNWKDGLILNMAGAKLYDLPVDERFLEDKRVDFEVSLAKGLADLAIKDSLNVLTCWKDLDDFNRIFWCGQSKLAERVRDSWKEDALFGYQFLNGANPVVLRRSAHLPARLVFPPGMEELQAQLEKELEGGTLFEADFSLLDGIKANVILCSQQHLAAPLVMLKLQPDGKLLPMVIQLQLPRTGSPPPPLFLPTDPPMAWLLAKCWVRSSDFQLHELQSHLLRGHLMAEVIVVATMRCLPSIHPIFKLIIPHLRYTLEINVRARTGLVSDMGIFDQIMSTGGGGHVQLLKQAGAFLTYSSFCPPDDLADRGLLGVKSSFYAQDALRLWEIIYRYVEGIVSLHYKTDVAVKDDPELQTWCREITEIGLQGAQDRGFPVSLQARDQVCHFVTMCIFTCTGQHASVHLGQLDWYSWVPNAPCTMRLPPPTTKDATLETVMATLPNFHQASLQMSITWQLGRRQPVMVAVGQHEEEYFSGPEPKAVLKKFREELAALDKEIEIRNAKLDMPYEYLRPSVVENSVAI", "assay": "Product analysis of h15-LOX-1 reactions", "format": "biochemical", "procedure,_shortened": "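h15-LOX-1 (0.125 μM, pH 7.5) or h12-LOX (0.300 μM, pH 8.0) was reacted in 25 mM HEPES at room temperature under ambient O2. Substrates were 10 μM DHA for 1 min (monitored at 234 nm) or 1 μM 14S-HpDHA for 20 min (h15-LOX-1) or 1 h (h12-LOX) (monitored at 270 nm). Reactions were quenched with acetic acid, spiked with d5-maresin-1, extracted into DCM and background-subtracted against a no-enzyme control. Split samples were run with or without trimethyl phosphite reduction. Products were identified by C18 LC-MS/MS (qTOF), N = 3.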"}, "[3]": {"settings": "h12-LOX + substrate, 25 mM HEPES pH 8.0, RT"}, "[4]": {"settings": "h15-LOX-1 + 1 μM 14S-HpDHA, 20 min, pH 7.5, ambient O2"}}, "note": "Several values for one entry are separate records, joined by “and”; a condition that tells them apart may be missing. Equal values may be shown once."}
{"smiles": "CC/C=C\\C/C=C\\C[C@@H](/C=C/C=C\\C/C=C\\C/C=C\\CCC(=O)O)OO", "note": "[14S-HpDHA, 14S-hydroperoxy-4Z,7Z,10Z,12E,16Z,19Z-docosahexaenoic acid]", "values": [{"measurement": "epoxidation product at end of titration", "setting": "h12-LOX [1]", "result": 19, "unit": "%"}, {"measurement": "reaction with h15-LOX-2", "setting": "h15-LOX-2", "result": "not to react"}, {"measurement": "fold difference of 13S,14S-epoxy-DHA biosynthetic flux", "setting": "h12-LOX [2]; h12-LOX + 14S-HpDHA", "result": 1.0}, {"measurement": "13S,14S-epoxy-DHA biosynthetic flux", "setting": "h12-LOX [2]; h12-LOX + 14S-HpDHA, B.F. = kcat/KM * % product", "result": 0.0018}, {"measurement": "Km", "setting": "h12-LOX [2]; [3]", "result": "88 ± 16", "unit": "µM"}, {"measurement": "kcat", "setting": "h12-LOX [2]; [3]", "result": "0.22 ± 0.02", "unit": "s⁻¹"}, {"measurement": "reduction of kcat", "setting": "h12-LOX [2]; h12-LOX, 14S-HpDHA relative to DHA", "result": 60, "unit": "fold"}, {"measurement": "fold difference of kcat/KM", "setting": "h12-LOX [2]; h12-LOX, kcat/KM of enzyme with DHA set to 1 (Table 5)", "result": "−5880"}, {"measurement": "product profile: 7S,14S-EZE-diHpDHA", "setting": "h15-LOX-1; [4]", "result": "29% and 29 ± 6%"}, {"measurement": "product profile: 13S,14S-epoxy-DHA (detected as 7S/R,14S-EEE-diHDHA)", "setting": "h15-LOX-1; [4]", "result": "71% and 71 ± 6%"}, {"measurement": "product profile: 14S,20-diHpDHA", "setting": "h15-LOX-1; [4]", "result": "<1.0", "unit": "%"}, {"measurement": "loss in 7S,14S-EZE-diHpDHA production at increased pH", "setting": "h15-LOX-1; h15-LOX-1 + 14S-HpDHA, Figure S3", "result": 7, "unit": "fold"}]}
